# Rows were chosen to be rich in hits. Some 4.8% of all compounds tested hit in one or more screens of this group.
# pPAFAH FP inh = inhibitors of human plasma PAF acetylhydrolase (pPAFAH); recombinant pPAFAH, FP-rhodamine probe fluorescence polarization; inhibition, % at 3.39 µM; 330,000 tested, 1.5% active;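 active = inhibition above the mean inhibition across the screen plus 3 SD, cut at about 25% in these data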;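 note: inhibitors block binding of the rhodamine activity-based probe so polarization drops; 0% = enzyme with DMSO and 100% = wells lacking pPAFAH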
# Target sequence (Q13093 whole entry, looked up): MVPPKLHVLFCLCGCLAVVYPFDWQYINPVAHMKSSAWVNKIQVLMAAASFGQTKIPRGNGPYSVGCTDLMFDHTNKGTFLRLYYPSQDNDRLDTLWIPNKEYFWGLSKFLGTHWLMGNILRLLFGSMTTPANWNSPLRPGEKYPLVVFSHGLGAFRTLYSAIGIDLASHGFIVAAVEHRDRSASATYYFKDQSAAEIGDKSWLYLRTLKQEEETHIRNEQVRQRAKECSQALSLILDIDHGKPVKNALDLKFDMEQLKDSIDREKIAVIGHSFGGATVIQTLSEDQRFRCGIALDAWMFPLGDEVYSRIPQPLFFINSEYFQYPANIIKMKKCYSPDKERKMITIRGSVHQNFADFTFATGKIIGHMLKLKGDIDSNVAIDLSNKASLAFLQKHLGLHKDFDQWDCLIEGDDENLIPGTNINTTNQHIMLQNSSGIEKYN
# NR3A LBD binder = modulates the human NR3A ligand-binding domain | NR3A LBD differential scanning fluorimetry, Tm shift; 0% = protein alone, 100% = glycine-bound protein | AID 1259313 | 340,000 tested, 2.5% active | Tm shift relative to glycine control, % at 25 µM;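 active = melting temperature shift of at least 10% of the positive control shift, at one fixed dose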
# PAFAH1B2 inh = blocks human PAF acetylhydrolase 1b catalytic subunit 2; recombinant PAFAH1B2, FP-rhodamine activity probe, fluorescence polarization; 340,000 tested, 1.2% active; inhibition, % at 3.39 µM; AID 492953; P68402;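 active = inhibition above the mean of all tested compounds plus 3 SD, cut at about 24% in these data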;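 note: 0% = enzyme with DMSO and 100% = wells lacking PAFAH1B2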
# Target sequence (P68402 whole entry, looked up): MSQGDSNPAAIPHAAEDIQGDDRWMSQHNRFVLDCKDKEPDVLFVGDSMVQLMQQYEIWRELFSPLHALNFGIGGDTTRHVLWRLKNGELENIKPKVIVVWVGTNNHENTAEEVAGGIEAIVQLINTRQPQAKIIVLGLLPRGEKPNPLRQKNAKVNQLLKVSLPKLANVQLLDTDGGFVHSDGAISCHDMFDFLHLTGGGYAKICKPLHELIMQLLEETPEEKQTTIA
# PAFAH2 inh = PAFAH2 (human) inhibition. Q99487. inhibition, % at 3.39 µM. recombinant PAFAH2, FP-rhodamine activity probe, fluorescence polarization. 340,000 tested, 0.99% active;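 active = inhibition above the mean over all tested compounds plus 3 SD, cut at about 30% in these data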;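 note: inhibitors block probe labeling of enzyme so polarization drops; 0% = enzyme with DMSO and 100% = wells lacking PAFAH2 protein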
# UCH37 inh = inhibitors of human deubiquitinating enzyme UCH37; Q9Y5K5; purified proteasome/UCH37, Ub-AMC cleavage fluorescence; inhibition, % (concentration not given with the values); 330,000 tested, 0.33% active; AID 588478;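 active = mean inhibition over replicate wells above about 20%, limit read from the data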;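 note: 0% = compound-free wells with enzyme and 100% = wells lacking proteasome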
#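 system = Proteasome-associated human UCH37 deubiquitinase | amount = 0.15 nM proteasome as dispensed | medium = pH 7.4 Tris-HCl (50 mM) with ovalbumin, ATP-MgCl2, DTT | incubation = 30 min preincubation with enzyme, 25 min cleavage at room temperature | detection = AMC fluorescence 355/460 nm | read-out basis = percent inhibition | controls = no-proteasome and no-compound wells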
# PAFAH1B3 FP inh = blocks human PAF acetylhydrolase 1B catalytic subunit 3. recombinant PAFAH1B3, FP-rhodamine probe, fluorescence polarization. inhibition, % at 3.39 µM. 340,000 tested, 0.28% active. AID 492972;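 active = inhibition above the screen-wide average of all tested compounds plus 3 SD, cut at about 25% in these data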;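 note: 0% = enzyme with DMSO only and 100% = wells lacking PAFAH1B3 protein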
# pPAFAH FP conf = confirmation of human plasma PAF acetylhydrolase (pPAFAH) inhibitors. inhibition, % at 3.39 µM. 2,300 tested, 72% active. AID 463230. recombinant pPAFAH, FP-Rh probe fluorescence polarization. shares compounds with pPAFAH FP inh;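 active = mean inhibition of the triplicate above the hit cutoff set for the earlier primary screen, cut at about 25% in these data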;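 note: 0% = enzyme with DMSO and 100% = wells lacking pPAFAH enzyme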
# * marks the source's active call; other numbers are inactive results; i = inactive; · = no result given.
SMILES,pPAFAH FP inh,NR3A LBD binder,PAFAH1B2 inh,PAFAH2 inh,UCH37 inh,PAFAH1B3 FP inh,pPAFAH FP conf
Cc1ccc2c(c1)=NC(=O)/C(=C/c1c(O)[nH]c(=O)[nH]c1=O)C=2,-2,-4,33*,3,4,10,·
O=[N+]([O-])c1cc(O)c(O)c([N+](=O)[O-])c1,37*,-12,16,37*,9,16,70*
Cn1cccc1/C=C1\C(=O)NC(=O)N(Cc2ccco2)C1=O,·,1,6,24,0,3,·
CC(C)C(=O)N1CCN(c2ccc(NC(=O)c3ccc4c(c3)OCCO4)cc2Cl)CC1,6,-2,2,5,1,7,·
Clc1ccc(C(c2ccc(Cl)cc2)n2cc[n+](CC(OCc3ccc(Cl)cc3Cl)c3ccc(Cl)cc3Cl)c2)cc1 (stereo not given),13,-14,2,3,10,2,·
NC(=N[N+](=O)[O-])N1CCN(C(=O)Oc2ccc([N+](=O)[O-])cc2)CC1,·,·,·,·,0,·,·
Cn1cc(C(=O)OCC(=O)N2CCCCC2)c2ccccc21,-7,3,5,1,3,5,·
N#Cc1c(N=Cc2ccc(O)cc2O)sc2c1C1CCN2CC1,·,·,·,·,6,·,·
CC[C@H](C)/C=C(C)/C=C/C1=CC2=C(Cl)C(=O)[C@@](C)(OC(C)=O)C(=O)C2=CO1,79*,-2,16,45*,·,12,79*
O=C(O)CCC(=O)NCCC1=c2ccccc2=N/C1=C\c1c(O)n(Cc2ccc(F)cc2)c(=S)[nH]c1=O,14,1,41*,38*,4,-2,·
N#Cc1ccccc1Cn1cc(C(=O)c2cccs2)c2ccccc21,72*,-7,-3,-4,6,2,75*
Cc1ccc(-c2cc(-c3ccccc3)cc(-c3ccccc3)[n+]2-c2ccc(C(=O)O)cc2)cc1,38*,1,9,10,-10,6,0
CCCCOc1ccc(CC2C(=O)N(C)C(=O)N(C)C2=O)cc1,-11,0,3,-3,29*,5,·
COC(=O)C1=C(c2cccc(OCc3ccccc3)c2)C[C@@H]2CC[C@H]1N2C(=O)NCc1ccccc1,9,-1,16,9,1,3,·
O=C(COC(=O)Cc1ccccc1)Nc1cc(S(=O)(=O)N2CCOCC2)ccc1N1CCCC1,39*,-2,4,9,1,2,39*
ON=Cc1c[nH]c2ccccc12,·,·,·,·,3,·,·
O=C1CCCN1C(=O)c1cncc(Br)c1,0,0,26*,-2,1,4,·
O=[N+]([O-])c1cc(-n2cnnn2)c(O)c([N+](=O)[O-])c1,8,-4,4,-5,15,15,·
COc1ccc(CCC(=O)N2CCC3(CC2)OCCO3)cc1,-3,1,1,-3,1,-2,·
C[C@]12CCC3C(CCC4=CC(=NOCC(=O)NC(CCC(=O)O)C(=O)O)CC[C@@]43C)C1CCC2O (stereo not given in full),·,·,·,·,4,·,·
Cc1ccc2c(c1)=C/C(=C\c1c(O)[nH]c(=S)[nH]c1=O)C(=O)N=2,6,·,·,·,·,·,·
Cc1cc(N(CCCl)CCCl)ccc1C=NNC(=O)c1ccco1,·,·,·,·,-63,·,·
O=C(c1cccs1)c1cn(Cc2ccccc2Cl)c2ccccc12,71*,-6,-5,-9,1,-6,71*
CCN(CCO)c1ccc(N=Cc2c(O)n(C)c(=S)[nH]c2=O)cc1,37*,-1,·,·,4,·,3
CCN(CC)c1ccc(N=Cc2c(O)n(Cc3ccco3)c(=O)[nH]c2=O)cc1,46*,2,3,10,2,7,0
SMILES,pPAFAH FP inh,NR3A LBD binder,PAFAH1B2 inh,PAFAH2 inh,UCH37 inh,PAFAH1B3 FP inh,pPAFAH FP conf
C=CCn1c(O)c(C=Nc2c(C)n(C)n(-c3ccccc3)c2=O)c(=O)[nH]c1=O,-4,-2,3,-3,20*,-1,·
CC(=Nc1ccc2c(c1)CCC2)c1c(O)n(C)c(=O)n(C)c1=O,-2,0,1,6,32*,5,·
N#Cc1ccccc1Cn1cc(C(=O)c2ccccc2F)c2ccccc21,72*,-8,-6,-2,·,5,79*
CCN(CC)c1ccc(N=Cc2c(O)n(-c3cc(OC)ccc3OC)c(=O)[nH]c2=O)cc1,38*,1,7,-7,1,0,8
CC(C)CC12CN3CCN(CC(C3)C1=NO)C2,·,·,·,·,5,·,·
O=P(Oc1ccccc1)(Oc1ccccc1)C(O)c1ccc(Cl)cc1 (stereo not given),8,-3,2,14,3,3,·
C=CCNC(=S)Nc1ccc(OC(=O)Nc2ccc(Cl)c(Cl)c2)cc1,·,21*,-2,-26,·,-8,·
Cc1cccc(N2C(=O)NC(=O)/C(=C\C=C\c3ccco3)C2=O)c1,16,0,12,18,1,-2,·
COc1ccc(OC)c(N2C(=O)NC(=O)/C(=C/c3ccc([N+](=O)[O-])s3)C2=O)c1,62*,-6,55*,66*,8,69*,58*
CC(C)CNC(=O)C1c2ccccc2Oc2ccccc21,3,-2,5,7,1,11,·
COc1ccc(-n2c(/C=C/c3ccc(O)c(O)c3)nc3ccccc3c2=O)cc1,37*,7,-2,5,-19,4,46*
O=C(CN1CCCC1)Nc1ccc(Cl)cc1C(=O)c1ccccc1,18,-2,3,2,0,-6,·
CCOc1ccc(C=C2C(=O)NC(=S)NC2=O)cc1OCC,·,1,7,2,2,11,·
CCN(CC)c1ccc(N=Cc2c(O)n(CCc3ccc(OC)c(OC)c3)c(=O)[nH]c2=O)cc1,19,5,1,3,-2,-1,·
O=C(Nc1ccc(Cl)cc1C(=O)c1ccccc1)c1ccccc1,29*,3,-1,4,0,1,·
C#C[C@@]1(O)CCC2C3CCC4=CC(=NOCC(=O)NC(C(=O)NC(CC(C)C)C(=O)O)C(C)C)CC[C@]4(C)C3CC[C@@]21C (stereo not given in full),·,·,·,·,1,·,·
Cc1cccc(N2C(=O)NC(=O)/C(=C\c3cccn3-c3ccc(Cl)cc3)C2=O)c1,12,1,74*,54*,1,8,·
Cc1cc(N(CCCl)CCCl)ccc1C=NNC(=O)Cc1cc(=O)oc2cc(O)ccc12,·,11*,15,-2,-201,20,·
COCCNC(=O)c1c(N)n(CCC(C)C)c2nc3ccccc3nc12,13,-7,5,4,i,14,·

# Screening data (PubChem BioAssay)
